Assay results: ChEMBL document CHEMBL1275591, “Cellular pharmacodynamics of the novel biaryloxazolidinone radezolid: studies with infected phagocytic and nonphagocytic cells, using Staphylococcus aureus, Staphylococcus epidermidis, Listeria monocytogenes, and Legionella pneumophila” (Antimicrob Agents Chemother, 2010)
≈ marks a conversion by molar mass, not a printed value.

Tests used:
[1] = tested on: Staphylococcus aureus; assay: Antimicrobial activity against hospital acquired methicillin-resistant, vancomycin resistant Staphylococcus aureus VRS1 after 24 hrs; type: functional; settings: VRS1, 24 h
[2] = tested on: Legionella pneumophila; assay: Antimicrobial activity against Legionella pneumophila ATCC 33153 after 48 hrs; type: functional; settings: ATCC 33153, 48 h
[3] = tested on: Staphylococcus aureus; assay: Bacteriostatic activity against linezolid-susceptible Staphylococcus aureus NRS18 infected in THP1 cells after 24 hrs; type: functional, THP-1
Summary of the method: (§1)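 Human THP-1 myelomonocytic (macrophage-like) cells infected with S. aureus, then exposed 24 h to a range of antibiotic concentrations. CFU change was measured against the initial inoculum. A sigmoidal dose-response curve was fitted to give Emin, Emax and EC50, and the apparent static concentration (Cs) was taken from the fit.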

[4] = tested on: Staphylococcus aureus; assay: Antimicrobial activity against linezolid-susceptible Staphylococcus aureus SA238 infected in THP-1 cells at pH 5.5 after 24 hrs; type: functional, organism-based; settings: SA238, THP-1, 24 h
[5] = tested on: Staphylococcus aureus; assay: Antimicrobial activity against linezolid-susceptible Staphylococcus aureus SA238 after 24 hrs; type: functional, organism-based; settings: SA238, 24 h
[6] = tested on: Staphylococcus aureus; assay: Antimicrobial activity against methicillin-susceptible Staphylococcus aureus ATCC 25923 after 24 hrs; type: functional; settings: ATCC 25923, 24 h
[7] = tested on: Staphylococcus aureus; assay: Antimicrobial activity against linezolid-susceptible Staphylococcus aureus SA238 infected in THP1 cells at pH 7.4 after 24 hrs; type: functional, organism-based; settings: SA238, THP-1, 24 h
[8] = tested on: Staphylococcus aureus; assay: Bacteriostatic activity against linezolid-susceptible Staphylococcus aureus SA238 infected in HUVEC cells after 24 hrs; type: functional
Summary of the method: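 HUVEC were grown in endothelial growth medium on gelatin-treated flasks. They were infected with 2 × 10^6 bacteria/ml for 1 h phagocytosis, then exposed 24 h to graded antibiotic concentrations. CFU change from the initial inoculum was fitted to a sigmoidal curve to obtain the static concentration (Cs).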

[9] = tested on: Staphylococcus aureus; assay: Bacteriostatic activity against linezolid-resistant Staphylococcus aureus SA238L infected in human osteoblasts cells after 24 hrs; type: functional
Summary of the method: (§2)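 Adherent nonphagocytic cells were infected at 5 × 10^7 to 1 × 10^8 bacteria/ml with 2 h phagocytosis. Cells used: Calu-3 bronchial epithelium grown in uncoated flasks, neonatal foreskin keratinocytes on collagen-coated wells, primary human osteoblasts, and primary rat embryo fibroblasts. Antibiotic was then given over a concentration range for 24 h. Cs came from a sigmoidal fit of CFU change.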

[10] = Ratio of drug level for cellular to extracellular region of Staphylococcus aureus infected human keratinocyte at 4 mg/liter after 24 hrs; type: ADME, cell-based
Summary of the method: (§3)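 Cells were exposed to [14C]radezolid for 2 or 24 h. Cell-associated drug in lysates was measured by liquid scintillation counting (detection limit 0.003 mg/liter; linear 0.01–0.78 mg/liter). Content was normalised to cell protein (Lowry). It was converted to apparent cellular concentration at 5 μl per mg protein and expressed relative to the extracellular concentration.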

[11] = tested on: Staphylococcus aureus; assay: Antimicrobial activity against methicillin-resistant, vancomycin intermediate Staphylococcus aureus NRS52 after 24 hrs; type: functional; settings: NRS52, 24 h
[12] = tested on: Staphylococcus aureus; assay: Bacteriostatic activity against linezolid-resistant Staphylococcus aureus SA040L infected in THP1 cells after 24 hrs; type: functional, THP-1; summary of the method: as §1
[13] = tested on: Staphylococcus aureus; assay: Antimicrobial activity against linezolid-susceptible Staphylococcus aureus NRS18 infected in THP1 cells assessed as log reduction in bacterial count after 24 hrs; type: functional, THP-1
Summary of the method: (§4)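 Bacteria were phagocytosed by human THP-1 macrophage-like cells, then exposed to a range of drug concentrations for a fixed time: 24 h for S. aureus, S. epidermidis and L. monocytogenes, 48 h for L. pneumophila. Change in CFU versus the initial inoculum was fitted with a sigmoidal curve to give Emin, Emax (relative maximal efficacy), EC50 and static concentration (Cs).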

[14] = tested on: Staphylococcus aureus; assay: Antimicrobial activity against linezolid-susceptible Staphylococcus aureus ATCC 33591 infected in THP1 cells after 24 hrs; type: functional, organism-based; settings: ATCC 33591, THP-1, 24 h; summary of the method: as §4
[15] = tested on: Staphylococcus aureus; assay: Antimicrobial activity against community acquired methicillin-resistant Staphylococcus aureus NRS384 after 24 hrs; type: functional; settings: NRS384, 24 h
[16] = tested on: Staphylococcus aureus; assay: Antimicrobial activity against Linezolid resistant hospital acquired methicillin-resistant Staphylococcus aureus SA238L after 24 hrs; type: functional
[17] = tested on: Staphylococcus aureus; assay: Bacteriostatic activity against linezolid-resistant Staphylococcus aureus SA238L infected in rat fibroblast cells after 24 hrs; type: functional; summary of the method: as §2
[18] = Ratio of drug level for cellular to extracellular region of Staphylococcus aureus infected human keratinocyte at 4 mg/liter after 2 hrs; type: ADME, cell-based; summary of the method: as §3
[19] = tested on: Staphylococcus epidermidis; assay: Antimicrobial activity against Staphylococcus epidermidis infected in THP1 cells after 24 hrs; type: functional, organism-based; settings: THP-1, 24 h; summary of the method: as §4
[20] = tested on: Listeria monocytogenes; assay: Bacteriostatic activity against Listeria monocytogenes EGD infected in THP1 cells after 24 hrs; type: functional, THP-1; summary of the method: as §4
[21] = Ratio of drug level for cellular to extracellular region of Staphylococcus aureus infected human Calu3 cells at 4 mg/liter after 2 hrs; type: ADME, cell-based; settings: calu-3, 2 h; summary of the method: as §3
[22] = tested on: Staphylococcus aureus; assay: Antimicrobial activity against linezolid-susceptible Staphylococcus aureus ATCC 25923 infected in THP1 cells assessed as log reduction in bacterial count after 24 hrs; type: functional, THP-1; summary of the method: as §4
[23] = tested on: Staphylococcus aureus; assay: Antimicrobial activity against linezolid-resistant Staphylococcus aureus SA238L infected in human epidermal keratinocytes cells assessed as log reduction in bacterial count after 24 hrs; type: functional
Summary of the method: (§5)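 S. aureus was internalized by adherent nonphagocytic cells: Calu-3, HUVEC, keratinocytes on collagen-coated wells, osteoblasts, or rat embryo fibroblasts. Inoculum was 5 × 10^7 to 1 × 10^8 bacteria/ml with 2 h phagocytosis (HUVEC: 2 × 10^6/ml, 1 h). Cells were then exposed to graded drug concentrations for 24 h. CFU change versus the original inoculum was fitted sigmoidally for Emax and Cs.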

[24] = tested on: Staphylococcus aureus; assay: Bacteriostatic activity against linezolid-resistant Staphylococcus aureus SA238L infected in Calu-3 cells after 24 hrs; type: functional; summary of the method: as §2
[25] = tested on: THP-1; assay: Ratio of drug level for cellular to extracellular region of Staphylococcus aureus infected human THP-1 cells at 4 mg/liter after 2 hrs; type: ADME, cell-based; settings: thp-1, 2 h; summary of the method: as §3
[26] = tested on: Staphylococcus aureus; assay: Antimicrobial activity against linezolid-resistant Staphylococcus aureus SA040L infected in THP1 cells after 24 hrs; type: functional, organism-based; settings: THP-1, 24 h; summary of the method: as §4
[27] = tested on: Staphylococcus aureus; assay: Antimicrobial activity against linezolid-resistant Staphylococcus aureus SA040L infected in THP1 cells assessed as log reduction in bacterial count after 24 hrs; type: functional, THP-1; summary of the method: as §4
[28] = tested on: Staphylococcus epidermidis; assay: Bacteriostatic activity against Staphylococcus epidermidis infected in THP1 cells after 24 hrs; type: functional, THP-1; summary of the method: as §4
[29] = tested on: Staphylococcus aureus; assay: Bacteriostatic activity against linezolid-susceptible Staphylococcus aureus SA238 infected in THP1 cells at pH 5.5 after 24 hrs; type: functional, THP-1
[30] = tested on: Staphylococcus aureus; assay: Antimicrobial activity against linezolid-susceptible Staphylococcus aureus SA238 infected in rat fibroblast cells assessed as log reduction in bacterial count after 24 hrs; type: functional; summary of the method: as §5
[31] = tested on: Legionella pneumophila; assay: Antimicrobial activity against Legionella pneumophila ATCC 33153 infected in THP1 cells after 48hrs; type: functional, organism-based; settings: ATCC 33153, THP-1, 48 h; summary of the method: as §4
[32] = tested on: Staphylococcus aureus; assay: Antimicrobial activity against linezolid-susceptible Staphylococcus aureus NRS18 infected in THP1 cells after 24 hrs; type: functional, organism-based; settings: NRS18, THP-1, 24 h; summary of the method: as §4
[33] = Ratio of drug level for cellular to extracellular region of Staphylococcus aureus infected human Calu3 cells at 4 mg/liter after 24 hrs; type: ADME, cell-based; settings: calu-3, 24 h; summary of the method: as §3
[34] = tested on: Staphylococcus aureus; assay: Bacteriostatic activity against linezolid-susceptible Staphylococcus aureus SA238 infected in THP1 cells at pH 7.4 after 24 hrs; type: functional, THP-1
[35] = tested on: Staphylococcus aureus; assay: Bacteriostatic activity against linezolid-susceptible Staphylococcus aureus SA040 infected in THP1 cells after 24 hrs; type: functional, THP-1; summary of the method: as §1

SMILES: CC(=O)NC[C@H]1CN(c2ccc(-c3ccc(CNCc4cnn[nH]4)cc3)c(F)c2)C(=O)O1 [RADEZOLID]
- MIC [1]: 0.5 µg/mL (≈ 1.14 µM)
- MIC [2]: 0.5 µg/mL (≈ 1.14 µM)
- Activity [3]: 0.28 mg/L
- EC50 [4]: 0.02 µg/mL (≈ 0.0456 µM)
- EC50 [5]: 0.16 µg/mL (≈ 0.365 µM)
- MIC [6]: 0.25 µg/mL (≈ 0.57 µM)
- EC50 [7]: 0.31 µg/mL (≈ 0.707 µM)
- Activity [8]: 0.6 mg/L
- Activity [9]: 0.6 mg/L
- Ratio [10]: 16.1
- MIC [11]: 2 µg/mL (≈ 4.56 µM)
- Activity [12]: 0.56 mg/L
- log10cfu [13]: -1
- EC50 [14]: 0.12 µg/mL (≈ 0.274 µM)
- MIC [15]: 0.5 µg/mL (≈ 1.14 µM)
- MIC [16]: 2 µg/mL (≈ 4.56 µM)
- Activity [17]: 0.6 mg/L
- Ratio [18]: 12.6
- EC50 [19]: 1.51 µg/mL (≈ 3.44 µM)
- Activity [20]: 0.43 mg/L
- Ratio [21]: 8.5
- log10cfu [22]: -0.57
- log10cfu [23]: 0.6
- Activity [24]: 0.6 mg/L
- Ratio [25]: 9.3
- EC50 [26]: 0.14 µg/mL (≈ 0.319 µM)
- log10cfu [27]: -0.66
- Activity [28]: 0.03 mg/L
- Activity [29]: 0.06 mg/L
- log10cfu [30]: 0.6
- EC50 [31]: 0.47 µg/mL (≈ 1.07 µM)
- EC50 [32]: 0.09 µg/mL (≈ 0.205 µM)
- Ratio [33]: 8.3
- Activity [34]: 1.04 mg/L
- Activity [35]: 0.21 mg/L
